UBC9 SUMO inh: inhibitors of in vitro SUMOylation cascade, primary screen, biochemical, HTRF, uHTS. SUMO-conjugating enzyme UBC9 (Homo sapiens), P63279. HTRF SUMOylation assay, SAE1/SAE2 + UBC9. inhibition, % at 35 µM. 290,000 tested, 0.36% active; in the data active means inhibition above about 50%, passing the limit was not always enough
14-3-3 Bad PPI: inhibitors of 14-3-3 zeta/Bad binding, primary screen, biochemical, TR-FRET, bovine 14-3-3 zeta. 14-3-3 protein zeta/delta (Bos taurus), P63103. TR-FRET 14-3-3zeta/Dy647-pBad peptide displacement, 1 h. inhibition, % at 21.7 µM. 220,000 tested, 0.71% active. AID 781, 2007;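 active means inhibition above about 70%, limit read from the data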
TbMetRS inhib: T. brucei MetRS inhibitors, primary screen, biochemical, luminescence; inhibition, % at 11.9 µM; methionyl-tRNA synthetase (Trypanosoma brucei brucei); purified T. brucei MetRS, ATP depletion, Kinase-Glo luminescence; 360,000 tested, 0.4% active;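 active means inhibition above a per-plate cutoff of the control wells' mean inhibition plus 3 SD, cut at about 5.5% in these data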
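Material: parasite MetRS enzyme / Replication: singlicate, one well per compound / Signal: luminescence of leftover ATP / Schedule: 2 h aminoacylation at 25 °C after 15 min preincubation / Medium: HEPES-MgCl2-KCl buffer plus DTT, spermine, BSA, pyrophosphatase / Doses: 11.9 µM single point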
eIF4E-4G inh: eIF4E–eIF4G protein interaction inhibitors, primary screen, biochemical, uHTS, TR-FRET, eIF4GI fragment; inhibition, % at 21.7 µM; 220,000 tested, 0.37% active; TR-FRET eIF4E-eIF4GI(517-606) binding, 2 h
p47phox inh: p47phox/p22phox peptide binding inhibitors, primary screen, biochemical, uHTS, NADPH oxidase regulatory subunit; inhibition, % at 24.7 µM; fluorescence polarization, 2 h; AID 1274, 2008; Neutrophil cytosol factor 1 (Homo sapiens), P14598; 220,000 tested, 0.53% active
p97 inhibitor: inhibitors of human p97 ATPase, primary screen, biochemical | Transitional endoplasmic reticulum ATPase (Homo sapiens), P55072 | inhibition, % at 8 µM | recombinant p97 ATPase, Kinase-Glo ATP luminescence, 3 h | AID 1481, 2009 | 220,000 tested, 0.42% active; in the data active means inhibition above about 15%
Hits are given with their value; 0 = inactive; - = no result shown; ! = not active in a repeat; [ ] = remark or other dose. Rows were chosen to be rich in hits. Some 1.6% of all compounds tested hit in one or more screens of this group.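 How the source made its calls, unless noted: active means inhibition above about 30% (limit read from the data); inactive means the rest.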

SMILES | UBC9 SUMO inh | 14-3-3 Bad PPI | TbMetRS inhib | eIF4E-4G inh | p47phox inh | p97 inhibitor
Cc1oc2c(c(=O)c1C)C(=O)CC(c1ccccc1)C2 (centres undefined) | 0 | 0 | 0 | 0 | 0 | 0
NC(=O)C12CCCC(Br)(CCC1)C2 | 0 | 0 | 0 | 92 | 0 | 0
Cc1cccc(Nc2nc(NCc3ccco3)c3ccccc3n2)c1 | 0 | 0 | 0 | 0 | 0 | 0
CCOC(=O)C1CCCN(Cc2ccccc2OCC)C1 (centres undefined) | 0 | 0 | 0 | 0 | 0 | 0
Nc1ccc(C(=O)N/N=C\c2cc(N=Nc3cccc4ccccc34)ccc2O)cc1 | 0 | 77[fluorescence artefact?] | 0 | 0 | 0 | 0
CCC1Cc2c(nc(N)c3c(N)nc(N4CCOCC4)c(C#N)c23)O1 (centres undefined) | 0 | 0 | 0 | 0 | 0 | 0
O=C(NCCCn1ccnc1)c1ccc(S(=O)(=O)N2CCOCC2)cc1 | 0 | 0 | 0 | 0 | 0 | 0
Cc1ccccc1C(=O)N=c1sccn1C | 0 | 0 | 0 | 0 | 110 | 0
Cc1ccc(-c2cc(C(=O)Nc3sc4c(c3C(=O)NCc3ccco3)CCC4)[nH]n2)c(O)c1 | 0 | 0 | 0 | 0 | 0 | 0
CCc1nc2ccc(C(=O)NCC3CCCCC3)cn2c1N(C)Cc1nccs1 | - | - | 0 | - | - | -
CCN(CC)C(=O)c1c(NC(=O)c2ccccc2)sc(C)c1C | 0 | 0 | 0 | 0 | 0 | 14.7
O=C(O)C1CC=CCC1C(=O)NCc1cn2ccccc2n1 (centres undefined) | 0 | 0 | 0 | 0 | 0 | 0
O=C(Nc1cccc(-c2cn3ccccc3n2)c1)C1CC1 | 0 | 0 | 0 | 0 | 67.0 | 0
O=C(CSc1nnc2c(n1)[nH]c1ccc(F)cc12)NC1CC1 | 0 | - | 0 | - | - | -
O=C(/C=C/c1ccc(Cl)cc1Cl)NCc1ccncc1 | 0 | 0 | 8.9 | 0 | 0 | 0
CCn1ncc(-c2ccnc3cc(C(=O)O)nn23)c1C | 0 | 70.4 | 0 | 0 | 0 | 0
COc1ccc(C2C(C(C)=O)=C(O)C(=O)N2c2nc3ccccc3s2)cc1OC (centres undefined) | 0 | 0 | 0 | 0 | 0 | 0
COc1cc(/C=C2\SC(=O)N(CCN)C2=O)ccc1OS(=O)(=O)c1cc(C)ccc1C | 0 | 84 | 0 | 0 | 72 | 0
CC(=O)Nc1cccc(-c2ccnc3c2CC(C(=O)Nc2ccc(Cl)cc2)O3)c1 (centres undefined) | - | - | 0 | - | - | -
CC1CCCCC1NCC(=O)Nc1ccccc1-c1ccccc1 (centres undefined) | 0 | 70.9 | 0 | 0 | 0 | 0
Cc1cc2[nH]c3c(c[n+](C)c4ccccc34)c2cc1C | 0 | 0 | 0 | 0 | 50 | 0
COCCn1nnnc1C(c1ccccc1OC)N1CCN(c2ccccc2F)CC1 (centres undefined) | 0 | 73.8 | 0 | 0 | 0 | 0
O=C1NC(Cc2c[nH]c3ccccc23)C(=O)N1CCOc1ccccc1 (centres undefined) | 0 | 0 | 0 | 0 | 0 | 0
Cc1ccc(-n2c(-c3ccc(Cl)cc3)c[n+]3c2CCC3)cc1 | 0 | 0 | 0 | 94 | 0 | 0
O=C(NCCO)Nc1ccc2nc(-c3ccco3)c(-c3ccco3)nc2c1 | 98 | 80 | - | 62 | 0 | 44
SMILES | UBC9 SUMO inh | 14-3-3 Bad PPI | TbMetRS inhib | eIF4E-4G inh | p47phox inh | p97 inhibitor
COC(=O)CC(NC(=O)Nc1ccccc1F)c1ccc2c(c1)OCO2 (centres undefined) | 0 | - | 0 | - | - | -
C#CCOCCOCCOCCNc1nc(N2CCN(C(=O)Cn3cc(CC(C)O)nn3)CC2)nc(N2CCN(C(=O)[C@H](C)n3cc(CCCN=C(N)N)nn3)CC2)n1 (some centres undefined) | 0 | 83.6 | - | 0 | 0 | 0
CO[C@@H]1CN(C)C(=O)c2ccc(NS(=O)(=O)c3c(C)noc3C)cc2OC[C@@H](C)NC[C@@H]1C | - | - | 0 | - | - | -
Cc1ccn2cc(-c3cccc(NC(=O)CCC(=O)O)c3)nc2c1 | 0 | - | 0 | - | - | -
O=S(=O)(Nc1ccccn1)c1ccc(Cl)cc1 | 0 | 0 | 0 | 0 | 0 | 0
O=C(CCNc1ccc(F)cc1)c1cc2ccccc2o1 | 0 | 0 | 0 | 0 | 62 | 0
COc1ccc(OC)c(Nc2nc(=O)c3cccnc3s2)c1 | 0 | 0 | 0 | 32.0 | 60.2 | 0
O=C(c1ccco1)N1CCN(C(c2cccs2)c2nnnn2C2CCCC2)CC1 (centres undefined) | 0 | 0 | 0 | 0 | 0 | 0
Cc1[nH]c2c(C)cccc2c1CC(=O)O | 0 | 86 | 0 | 0 | 0 | 0
Cc1cccc(OCc2nc(-c3ccccn3)n[nH]2)c1 | 0 | 0 | 0 | 0 | 0 | 0
Cc1ccc(S(=O)(=O)Nc2csc(C)c2C(=O)O)cc1 | 0 | 73 | - | 0 | 0 | 0
O=C1CCCc2cc3c(cc21)CC1(C3)Cc2cc3c(cc2C1)C(=O)CCC3 | 82 | 0 | 0 | 0 | 0 | 0
Cc1cc(=O)n(CC(C)C)c(O)c1C#N | 0 | 75 | 0 | 0 | 0 | 0
Cc1ccccc1OCCCN1CCCC1 | 0 | 76.1 | 0 | 0 | 0 | 0
Cn1ccnc1C(=O)c1cccc([N+](=O)[O-])c1 | 0 | 91 | 0 | 0 | 0 | 0
O=C(CCCSc1ccccc1)Nc1nc(-c2ccco2)c(-c2ccco2)s1 | 79 | 0 | 0 | 0 | 0 | 0
CCn1c(O)c(C#N)c(C)cc1=O | 0 | 0 | 0 | 0 | 0 | 0
COc1cc(CNc2ncnc3c2ncn3[C@H]2CN(Cc3ccncc3)C[C@@H](CO)O2)cc(OC)c1OC | - | - | 0 | - | - | -
CCOc1ccc(C(Nc2cccnc2)c2cc(Cl)c3cccnc3c2O)cc1 (centres undefined) | 0 | 0 | 0 | 0 | 40 | 0
O=C(CCC(=O)c1cccs1)NCc1cccc(C(F)(F)F)c1 | - | - | 0 | - | - | -
Cc1cccc(Nc2nc3c(S(=O)(=O)c4ccccc4)nnn3c3ccccc23)c1 | 0 | 0 | 0 | 0 | 0 | 0
COc1ccc2[nH]c3nc(SC(C)C)nnc3c2c1 | 0 | 0 | 0 | 0 | 0 | 0
CC(C)CC(=O)Nc1ccc2ccccc2c1 | 0 | 0 | 0 | 0 | 91! | 0
COc1ccc(OCC(=O)NNC(=O)c2cccnc2)cc1 | 0 | 92 | 0 | 0 | 0 | 0
Cc1ccc(S(=O)(=O)Nc2ccccc2OC(C(=O)OC(C)(C)C)C(=O)OC(C)(C)C)cc1 | - | - | 0 | - | - | -
O=C(CCN1C(=O)/C(=C/c2ccc3c(c2)OCO3)SC1=S)NNC(=O)c1cccnc1 | 0 | 71 | 0 | 0 | 0 | 0
CCn1cc(/C=N/NC(=O)COc2cccc3cccnc23)c2ccccc21 | 0 | 80[fluorescence artefact?] | 0 | 0 | 41 | 0
COCCNC(=O)C1(C)CCCN(Cc2cn(C)c3ccccc23)C1 (centres undefined) | - | - | 0 | - | - | -
COc1ccccc1NC(=O)c1sc2ncn(CC(=O)Nc3ccccc3)c(=O)c2c1C | 51 | - | 0 | - | - | -
O=C(C1Cc2ccccc2CN1C(=O)c1ccccc1)N1CCN(c2ccccc2)CC1 (centres undefined) | 0 | 0 | 0 | 0 | 0 | 0

Source: PubChem BioAssay (several laboratories)
